# SENP7 inh: inhibitors of human SENP7 protease. inhibition, % at 5 µM. recombinant SENP7, Z-RLRGG-aminoluciferin luminescence, 40 min. AID 434973. 1.5% of 330,000 active;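 active means inhibition above about 50% at the single test dose, limit read from the data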;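 further: plate controls were DMSO with enzyme for no effect and no enzyme buffer wells for full effect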
# SENP6 inh: blocks the human protease SENP6; inhibition, % at 10 µM; 1.8% of 330,000 active; Recombinant SENP6 catalytic domain, aminoluciferin luminescence; Q9GZR1;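 active means inhibition above about 50% at the single tested dose, limit read from the data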;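 further: plate controls were DMSO wells with enzyme for no effect and DMSO wells lacking enzyme for full effect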
# UBC13 inh: human UBC13 polyubiquitination inhibition; P61088; UBC13 polyubiquitin chain formation, TR-FRET; inhibition, % at 20 µM; 0.47% of 330,000 active; in the data active means inhibition above about 45%, passing the limit was not always enough
# Target sequence (P61088 whole entry, looked up): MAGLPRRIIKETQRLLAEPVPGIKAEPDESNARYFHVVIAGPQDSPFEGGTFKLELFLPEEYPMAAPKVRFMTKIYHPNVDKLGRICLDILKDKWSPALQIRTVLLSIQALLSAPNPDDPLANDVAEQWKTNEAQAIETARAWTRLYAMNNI
# SENP8 block-1: inhibitors of human SENP8 protease; purified SENP8, Z-RLRGG-aminoluciferin cleavage, luminescence; inhibition, % at 10 µM; Q96LD8; 1.2% of 330,000 active; in the data active means inhibition above about 50%
# Target sequence (Q96LD8 whole entry, looked up): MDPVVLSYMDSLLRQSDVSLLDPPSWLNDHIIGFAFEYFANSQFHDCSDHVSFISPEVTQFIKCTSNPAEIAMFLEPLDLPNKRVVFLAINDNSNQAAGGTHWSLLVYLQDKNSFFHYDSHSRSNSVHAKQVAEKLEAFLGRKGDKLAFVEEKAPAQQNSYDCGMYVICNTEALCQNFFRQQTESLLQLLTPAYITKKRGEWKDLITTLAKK
# Apaf1 inhib: human Apaf-1 inhibition | reconstituted apoptosome caspase-3 activity, DEVD-Rh110 fluorescence | inhibition, % at 20 µM | 0.71% of 330,000 active | AID 489030; active means inhibition of at least 40% at 20 µM;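 further: plate controls were DMSO wells for no effect and DEVD-CHO caspase inhibitor wells for full effect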
#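 detection = Rh110 fluorescence intensity | test system = biochemical Apaf-1 apoptosome reconstitution | also added = cytochrome c and DEVD-Rh110 substrate | schedule = 30 min plus 50 min, RT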
# SENP8 block-2: SENP8 (human) protease inhibition. Q96LD8. recombinant SENP8, Nedd8 substrate fluorescence. inhibition, % at 20 µM. 0.64% of 360,000 active; in the data active means inhibition mostly above about 40%, no sharp cut-off; inactive means mostly below about 27%
# SENP8 inh conf: confirmation of human SENP8 protease inhibitors | 15% of 1,400 active | inhibition, % at 25 µM | purified SENP8, Nedd8-AMC/pro-Nedd8 cleavage fluorescence, 30 min | shares compounds with SENP8 block-2; in the data active means inhibition mostly above about 39%, no sharp cut-off; inactive means mostly below about 34%
# Starred values were filed as active, the others as inactive; x = no result shown. The list is not random: actives were taken first. Their share in the collection is about 3%.
SMILES,SENP7 inh,SENP6 inh,UBC13 inh,SENP8 block-1,Apaf1 inhib,SENP8 block-2,SENP8 inh conf
N#C/C(=C\C1=C(N2CCOCC2)C(=C/c2cccc([N+](=O)[O-])c2)/CC1)C(=O)Nc1ccccc1F,x,x,x,x,x,47.9*,19.4
CCCCOC(=O)C1=C(C)NC2(O)c3ccccc3C(=O)C12O (centres undefined),1.2,6.8,-33.2,3.4,11.8,46.5*,65.0*
COc1ccc(C(=O)/C=C(\C)Nc2ccc3c(c2)OCO3)cc1,1.3,12.5,0.1,-2.7,10.9,41.4*,2.5
Cc1ccc(C)c(NNC(N)=S)c1,-1.2,-22.2,-6.2,-6.5,6.7,14.8,x
CCCCCCCOC(=O)C[N+](C)(C)CCOC1CC2CCC1(C)C2(C)C (centres undefined),x,x,x,x,x,13.8,x
CC(C)(C)NC(=O)C(c1ccccc1F)n1c(=O)c(-c2cc3ccccc3[nH]2)nc2ccccc21 (centres undefined),x,x,x,x,x,-387.7,x
COc1ccc(CCN2C(=O)CC(NCCc3ccc(S(N)(=O)=O)cc3)C2=O)cc1OC (centres undefined),-1.7,-2.0,0.5,-1.9,0.6,40.1*,21.2
O=C(Nc1cccnc1)c1ccc([N+](=O)[O-])s1,10.2,10.2,-19.6,2.8,8.2,43.2*,29.9
Cc1ccc2nc(-c3cccc(Br)c3)c(Cc3cccc(Cl)c3)n2c1,x,x,x,x,x,-190.1,x
O=c1ccc(Br)c[nH]1,14.1,11.4,-1.2,10.5,2.0,42.0*,22.2
CCOC(=O)C1=CCN(S(=O)(=O)c2ccc(Br)cc2)C1c1ccc(C)cc1 (centres undefined),x,x,x,x,x,15.7,x
CC(=O)N1CCC(C(=O)N2c3ccccc3N=C(c3ccc4c(c3)OCO4)C2C(=O)Nc2c(C)cccc2C)CC1 (centres undefined),x,x,x,x,x,-217.0,x
C/C(=C\C(=O)c1ccc(Br)cc1)Nc1cccc(Cl)c1,-2.1,4.9,-0.1,-13.1,11.3,40.4*,-11.6
CC(=O)Nc1ccccc1NC(=O)C/C(C)=N/NC(=O)c1ccc([N+](=O)[O-])c(Cl)c1,-4.0,-4.2,-4.9,-8.9,-7.1,40.2*,7.9
NC(c1csc(Nc2cc(NCCCO)ncn2)n1)c1ccccc1Cl (centres undefined),x,x,x,x,x,-4.5,x
N#CC1=C(N)Oc2c(oc(CO)cc2=O)C1c1cccs1 (centres undefined),4.4,22.2,-3.3,-0.4,5.6,45.2*,30.0
CC1=NN(c2cccc(C(=O)O)c2)C(=O)/C1=C\C=C/c1ccccc1,5.7,-10.8,-21.8,1.1,15.9,4.1,x
CCCC(=O)N1CCC1(C)C(=O)Nc1scc(C)c1C#N (centres undefined),x,x,x,x,x,15.6,x
O=C(N/N=C\C=C\c1ccc2c(c1)OCO2)c1ccc(F)cc1,-1.0,-0.1,4.0,-7.2,3.1,-374.7,x
CNc1nc(Oc2ccc(=O)n(C)n2)nc(N2CCOCC2)n1,5.1,10.8,8.4,1.3,2.0,43.9*,1.1
NS(=O)(=O)c1ccc(NC(=O)c2ccc3c(c2)CCCC3)cc1,-3.0,-2.5,8.9,-4.8,-6.1,6.4,x
CC(C)(C)c1ccccc1NC(=O)Nc1nc(C(N)Cc2ccc(F)cc2)cs1 (centres undefined),x,x,x,x,x,9.7,x
O=C(NC1CCCCC1)C(c1ccccc1F)n1c(=O)c(-c2cc3ccccc3[nH]2)nc2ccccc21 (centres undefined),x,x,x,x,x,-385.6,x
O=[N+]([O-])c1ccc(N2CCN(Cc3ccccc3)CC2)c2c1no[n+]2[O-],x,x,x,x,x,42.0*,83.5*
CC1(C(=O)Nc2ccc3c(c2)OCCO3)CSCC(=O)N1C1CC1 (centres undefined),x,x,x,x,x,22.2,x
CCCCN(C=O)c1c(CC)nc2c(OCc3ccc(C(F)(F)F)cc3)cccn12,x,x,x,x,x,1.9,x
CCOC(=O)C1=C(CN2CCOCC2)NC(=O)NC1c1cc(C)ccc1C (centres undefined),2.3,-1.7,1.3,1.0,-16.0,-0.2,x
Cc1ccc(NC(=O)C(C)C(=O)Nc2ccc(C)cc2)cc1,-7.1,-8.1,-3.0,5.6,4.7,1.8,x
